Assay results from ChEMBL document CHEMBL4819156, “Synthesis of novel 1H-Pyrazolo[3,4-b]pyridine derivatives as DYRK 1A/1B inhibitors” (Bioorg Med Chem Lett, 2021).
Calls of active or inactive are those of the source. The rule behind the calls is not given here.

Assays:
[1] = target: Dual specificity tyrosine-phosphorylation-regulated kinase 1B (Homo sapiens, UniProt Q9Y463); test: Inhibition of DYRK1B (unknown origin)
[2] = target: Dual specificity tyrosine-phosphorylation-regulated kinase 1A (Homo sapiens, UniProt Q13627); test: Inhibition of DYRK1A (unknown origin)
DLD-1 [3] = test: Cytotoxicity against human DLD-1cells assessed as reduction in cell viability; type: functional, cell-based
RKO = test: Cytotoxicity against human RKO cells assessed as reduction in cell viability; type: functional, cell-based
SW480 [4] = test: Anticancer activity against human SW480 cells assessed decrease in nuclei size at 5 uM measured after 10 days by Hoechst33342 staining based 3D spheroid assay; type: functional, cell-based; conditions: time 10.0 day
How it was run: (§1)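 3D spheroids grown in poly-HEMA-coated U-bottom wells. Compound added at days 3, 5 and 7. Cells were stained with Hoechst33342 for nuclei, calcein AM for live cells and ethidium homodimer-1 for dead cells. Images were taken on day 10 at 50×.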

DLD-1 [5] = test: Induction of autophagic cell death in human DLD-1 cells assessed as multi-vesicle formation; type: functional, cell-based
LoVo = test: Cytotoxicity against human LOVO cells assessed as reduction in cell viability; type: functional, cell-based
SW480 [6] = test: Anticancer activity against human SW480 cells assessed decrease in viable cells at 5 uM measured after 10 days by calcein AM staining based 3D spheroid assay; type: functional, cell-based; conditions: time 10.0 day; how it was run: as §1
LS174T = test: Cytotoxicity against human LS174T cells assessed as reduction in cell viability; type: functional, cell-based
HCT-116 [7] = test: Cytotoxicity against human HCT116 cells assessed as reduction in cell viability; type: functional, cell-based
HT-29 = test: Cytotoxicity against human HT29 cells assessed as reduction in cell viability; type: functional, cell-based
SW-620 [8] = test: Anticancer activity against human SW-620 cells assessed decrease in viable cells at 5 uM measured after 10 days by calcein AM staining based 3D spheroid assay; type: functional, cell-based; conditions: time 10.0 day; how it was run: as §1
SW480 [9] = test: Cytotoxicity against human SW480 cells assessed as reduction in cell viability; type: functional, cell-based
HCT-15 = test: Cytotoxicity against human HCT15 cells assessed as reduction in cell viability; type: functional, cell-based
SW480 [10] = test: Anticancer activity against human SW480 cells assessed dead cells at 5 uM measured after 10 days by Ethidium Homodimer-1 staining based 3D spheroid assay; type: functional, cell-based; conditions: time 10.0 day; how it was run: as §1
SW-620 [11] = test: Anticancer activity against human SW-620 cells assessed dead cells at 5 uM measured after 10 days by Ethidium Homodimer-1 staining based 3D spheroid assay; type: functional, cell-based; conditions: time 10.0 day; how it was run: as §1
SW-620 [12] = test: Anticancer activity against human SW-620 cells assessed decrease in nuclei size at 5 uM measured after 10 days by Hoechst33342 staining based 3D spheroid assay; type: functional, cell-based; conditions: time 10.0 day; how it was run: as §1
COLO 205 = test: Cytotoxicity against human COLO205 cells assessed as reduction in cell viability; type: functional, cell-based
HCT-116 [13] = test: Induction of autophagic cell death in human HCT-116 cells assessed as multi-vesicle formation; type: functional, cell-based
SW-620 [14] = test: Cytotoxicity against human SW-620 cells assessed as reduction in cell viability; type: functional, cell-based
Colon cancer cell line = test: Cytotoxicity against patient-derived human colon cancer organoids assessed as reduction of crypt size and disruption of intact organoid structure at 10 uM measured after 5 days by Celltiter-glo luminescent assay relative to control; type: functional, cell-based; conditions: time 5.0 day

Chain of Dual specificity tyrosine-phosphorylation-regulated kinase 1B (Q9Y463 whole entry): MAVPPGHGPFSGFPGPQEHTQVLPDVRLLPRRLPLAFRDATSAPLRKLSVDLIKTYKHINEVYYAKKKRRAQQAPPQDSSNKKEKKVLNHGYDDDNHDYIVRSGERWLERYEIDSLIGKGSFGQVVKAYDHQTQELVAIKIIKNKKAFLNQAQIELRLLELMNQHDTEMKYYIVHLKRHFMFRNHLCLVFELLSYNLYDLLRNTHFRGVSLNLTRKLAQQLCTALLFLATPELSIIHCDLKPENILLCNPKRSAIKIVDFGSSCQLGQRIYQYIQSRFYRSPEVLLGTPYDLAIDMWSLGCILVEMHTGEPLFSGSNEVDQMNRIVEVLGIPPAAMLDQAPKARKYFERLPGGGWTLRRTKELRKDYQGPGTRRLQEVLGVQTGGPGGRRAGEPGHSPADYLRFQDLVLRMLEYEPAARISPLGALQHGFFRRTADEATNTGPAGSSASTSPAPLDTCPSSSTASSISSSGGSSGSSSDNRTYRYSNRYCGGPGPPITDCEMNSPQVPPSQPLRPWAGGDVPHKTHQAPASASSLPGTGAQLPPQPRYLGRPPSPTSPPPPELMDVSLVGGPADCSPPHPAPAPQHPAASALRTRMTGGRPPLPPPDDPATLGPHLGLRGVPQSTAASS

| SMILES | IC50 [1] [nM] | IC50 [2] [nM] | further results |
| --- | --- | --- | --- |
| COc1ccc(-c2n[nH]c3ncc(-c4ccc(NC(C)=O)cc4)cc23)cc1 | 7 | 8 |  |
| Brc1cnc2[nH]nc(-c3ccsc3)c2c1 | 736 |  |  |
| COc1cccc(-c2n[nH]c3ncc(Br)cc23)c1 | > 5000 |  |  |
| Brc1cnc2[nH]nc(-c3ccccc3)c2c1 | 2040 |  |  |
| COc1cccc(-c2n[nH]c3ncc(Nc4ccccc4)cc23)c1 | 575 | 2820 |  |
| CS(=O)(=O)Nc1ccc(-c2cnc3[nH]nc(-c4ccc(O)cc4)c3c2)cc1 | 5 |  |  |
| c1ccc(-c2cnc3[nH]nc(-c4ccccc4)c3c2)cc1 | > 5000 | > 5000 |  |
| O=[N+]([O-])c1cccc(-c2n[nH]c3ncc(Br)cc23)c1 | > 5000 |  |  |
| CC(=O)Nc1cccc(-c2n[nH]c3ncc(-c4ccc(O)c(O)c4)cc23)c1 | 29 | 24 |  |
| COc1ncc(-c2n[nH]c3ncc(-c4ccc(OC)c(OC)c4)cc23)cn1 | 167 | 299 |  |
| NC(=O)Nc1ccc(-c2cnc3[nH]nc(-c4ccc(O)cc4)c3c2)cc1 | 10 |  |  |
| O=C(O)c1ccc(-c2n[nH]c3ncc(Br)cc23)cc1 | 1050 |  |  |
| COc1cccc(-c2n[nH]c3ncc(Nc4cccc(O)c4)cc23)c1 | 191 | 950 |  |
| Oc1ccc(-c2n[nH]c3ncc(-c4ccc(O)c(O)c4)cc23)cc1 |  |  | IC50 (DLD-1 [3]): 2450 nM; IC50 (RKO): 1100 nM; Activity (SW480 [4]): Active; Activity (DLD-1 [5]): Active; IC50 (LoVo): 19100 nM; Activity (SW480 [6]): Active; IC50 (LS174T): 37500 nM; IC50 (HCT-116 [7]): 1570 nM; IC50 (HT-29): 10900 nM; Activity (SW-620 [8]): Active; IC50 (SW480 [9]): 4130 nM; IC50 (HCT-15): 20100 nM; Activity (SW480 [10]): Active; Activity (SW-620 [11]): Active; Activity (SW-620 [12]): Active; IC50 (COLO 205): 6220 nM; Activity (HCT-116 [13]): Active; IC50 (SW-620 [14]): 3970 nM; Activity (Colon cancer cell line): Active |
| COc1ccc(-c2n[nH]c3ncc(-c4ccc(OC)c(OC)c4)cc23)cc1 | 97 | 75 |  |
| COc1ccc(-c2cnc3[nH]nc(-c4cccc(NC(C)=O)c4)c3c2)cc1OC | 287 | 632 |  |
| COc1ncc(-c2n[nH]c3ncc(-c4ccc(O)c(O)c4)cc23)cn1 | 15 |  |  |
| COc1ccc(-c2n[nH]c3ncc(Nc4cccc(O)c4)cc23)cc1 | 31 | 33 |  |
| Oc1cccc(-c2cnc3[nH]nc(-c4cccc(O)c4)c3c2)c1 | 39 | 213 |  |

| SMILES | IC50 [1] [nM] | IC50 [2] [nM] | further results |
| --- | --- | --- | --- |
| COc1ccc(-c2n[nH]c3ncc(Nc4ccccc4)cc23)cc1 | 188 | 365 |  |
| Brc1cnc2[nH]nc(-c3cnn(Cc4ccccc4)c3)c2c1 | 121 |  |  |
| Nc1cccc(-c2n[nH]c3ncc(Br)cc23)c1 | 635 |  |  |
| Oc1ccc(-c2n[nH]c3ncc(Br)cc23)cc1 | 87 | 56 |  |
| CC(=O)Nc1ccc(-c2n[nH]c3ncc(Br)cc23)cc1 | 568 | 1110 |  |
| CC(=O)Nc1ccc(-c2cnc3[nH]nc(-c4ccc(O)cc4)c3c2)cc1 | 13 |  |  |
| Oc1ccc(-c2cnc3[nH]nc(-c4ccc(O)cc4)c3c2)cc1 | 6 | 5 |  |
| Brc1cnc2[nH]nc(-c3ccc4cc[nH]c4c3)c2c1 | 615 |  |  |
| COc1ccc(-c2n[nH]c3ncc(Nc4cc(C(F)(F)F)cc(C(F)(F)F)c4)cc23)cc1 | 1270 | 3550 |  |
| COc1ccc(-c2n[nH]c3ncc(Br)cc23)cc1 | 54 |  |  |
| COc1ncc(-c2n[nH]c3ncc(Br)cc23)cn1 | 141 |  |  |
| Brc1cnc2[nH]nc(-c3cncnc3)c2c1 | 4040 | 92 |  |
| COc1ccc(-c2n[nH]c3ncc(Nc4cccc(OCc5ccccc5)c4)cc23)cc1 | 309 | 309 |  |
| COc1ccc(-c2n[nH]c3ncc(-c4ccc(NC(N)=O)cc4)cc23)cc1 | 2 |  |  |
| COc1cccc(-c2n[nH]c3ncc(Nc4cccc(OCc5ccccc5)c4)cc23)c1 | 3680 | > 5000 |  |
| Oc1ccc(-c2cnc3[nH]nc(-c4ccccc4)c3c2)cc1 | 56 | 44 |  |
| CC(=O)Nc1cccc(-c2n[nH]c3ncc(Br)cc23)c1 | 257 | 638 |  |
| O=[N+]([O-])c1ccc(-c2n[nH]c3ncc(Br)cc23)cc1 | > 5000 |  |  |
